Data set [1] is described as follows: Drug localization in human A549 cells mitochondria at 10 uM incubated for 1 hr prior to PBS washout followed by visible light irradiation for 10 mins by inverted fluorescence microscopy analysis. The format is ADME. Particulars: a549, 1 h. A digest of the protocol:
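A549 cells were loaded with 10 µM compound in complete DMEM for 1 h at 37 °C, washed, and irradiated in PBS with 400–700 nm light (11 mW) for 10 min. Mito Red (100 nM, 15 min) was added before a PBS wash. Coumarin signal was imaged at ex/em 350/460 nm and Mito Red at 550/580 nm. Overlap was taken from a scatter plot as Pearson's correlation coefficient.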

The nature of data set [2]: Drug release in 1: 9 DMSO/PBS at pH 9 at 50 uM under visible light irradiation upto 20 mins by emission spectroscopy. The data set is classed as ADME. The note with it: buffer, pH 9, 20 min. The method, boiled down:
(§1)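 Drug release was measured across pH 4–9. Solutions of 50 µM in 1:9 DMSO/buffer were irradiated with 400–700 nm light (11 mW) at 2 cm and 25 °C, in 2-min steps over 0–20 min. Release was taken from coumarin reporter emission (ex 385 nm, em 475 nm). A dark control received no light.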

The test system of data set [3] is A549. Briefly: Photocytotoxicity in human A549 cells assessed as reduction in cell viability preincubated for 1 hr followed by two-photon NIR light irradiation for 10 mins and measured after 72 hrs by MTT assay. Particulars: A549, light or radiation study; call rule not given here.
Data set [4] concerns A549. Briefly: Photocytotoxicity in human A549 cells assessed as reduction in cell viability at 10 uM preincubated for 1 hr followed by two-photon NIR light irradiation for 10 mins and measured after 72 hrs by MTT assay. The format is functional. The note with it: time 4390 min, 73.17 h. A digest of the protocol: (§2)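 A549 cells (9000/well) were treated with compound for 1 h at 37 °C in the dark, then moved to PBS. They were irradiated with a two-photon femtosecond laser (800 nm, 50 mW) for 0, 5, 10, 15 or 20 min, then incubated 72 h in the dark in medium. Viability was read by MTT over 2 h, with formazan in DMSO at 570 nm. Unirradiated wells served as dark control.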
(In general: Formazan colour is commonly taken as a measure of viable cells.)

Data set [5] has as its system A549. Briefly: Photocytotoxicity in human A549 cells assessed as reduction in cell viability at 5 uM preincubated for 1 hr followed by visible light irradiation upto 30 mins and measured after 72 hrs by MTT assay. The note with it: time 73.5 hrs, TDE = time-dependent effect. The format is functional, cell-based. The method, boiled down: (§3)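 A549 or MCF7 cells (9000/well, grown 24 h) were given compound in medium with ≤1% DMSO for 1 h at 37 °C in the dark, washed twice and placed in PBS. They were irradiated with 400–700 nm light (11 mW) for 10, 20 or 30 min, then incubated 72 h in the dark. Viability was read by MTT (2 h, 37 °C), with formazan in DMSO at 570 nm. Unirradiated wells served as dark control.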

Data set [6] deals with A549. Briefly: Induction of mitochondrial membrane depolarization in human A549 cells after 1 hr by JC-1 dye staining based FACS analysis (reference value: 5.3 +/- 1.1 %). The data set is classed as functional. On the technique in general: Flow cytometry measures light scatter and fluorescence of single cells or particles in a stream.
The subject of another data set is MCF7. Briefly: Photocytotoxicity in human MCF7 cells assessed as reduction in cell viability preincubated for 1 hr followed by visible light irradiation for 30 mins and measured after 72 hrs by MTT assay. The note with it: MCF7, light or radiation study. The format is functional, cell-based. The method, boiled down: as §3
Data set [7] deals with A549. Briefly: Photo-induced drug release in human A549 cells assessed as increase in blue fluorescence at 10 uM incubated for 1 hr prior to PBS washout followed by visible light irradiation for 2 mins and further incubated for 10 mins by fluorescence imaging analysis. The format is ADME, cell-based. Particulars: a549, 1 h. A digest of the protocol:
(§4)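 A549 cells (2 × 10^5/well, seeded a day before) received 10 µM compound for 1 h at 37 °C in the dark and were washed with cold PBS. They were irradiated with 400–700 nm light (11 mW) for 0, 2, 5, 10, 15, 20 or 30 min, then held 10 min. Blue-channel fluorescence was imaged and given as the mean of 30 cells, fitted to an exponential.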

The subject of data set [8] is A549. Briefly: Photocytotoxicity in human A549 cells assessed as reduction in cell viability at 10 uM preincubated for 1 hr followed by two-photon NIR light irradiation for 5 mins and measured after 72 hrs by MTT assay. The format is functional. Particulars: time 4385 min, 73.08 h. A digest of the protocol: as §2
Data set [9] has as its system A549. Briefly: Induction of mitochondrial membrane depolarization in human A549 cells after 30 mins by JC-1 dye staining based FACS analysis (reference value: 5.3 +/- 1.1 %). The format is functional. Particulars: 0.5 h.
For data set [10], the system named is A549. Briefly: Dark toxicity in human A549 cells assessed as reduction in cell viability upto 20 uM incubated for 72 hrs by MTT assay. Particulars: a549, 72 h. The format is cell-based. The method, boiled down: (§5)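 Cells seeded at 9000/well in DMEM with 10% FBS, grown 24 h at 37 °C in 5% CO2. Compound in medium with ≤1% DMSO for 1 h at 37 °C in the dark, washed twice with PBS, kept unirradiated, then incubated 72 h in the dark. MTT (5 mg mL-1 stock) added for 2 h at 37 °C, formazan dissolved in DMSO, absorbance read at 570 nm.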

Data set [11] is described as follows: Drug release in 1: 9 DMSO/PBS at pH 4 at 50 uM under visible light irradiation upto 20 mins by emission spectroscopy. The format is ADME. The note with it: buffer, pH 4, 20 min. The method, boiled down:
as §1

For data set [12], the system named is A549. Briefly: (§6) Dark toxicity in human A549 cells assessed as reduction in cell viability incubated for 72 hrs by MTT assay. The note with it: a549, 72 h, time 72 hrs. The data set is classed as cell-based. A digest of the protocol: as §5
Data set [13] in a line: Lipophilicity, logP of compound in n-Octanol/water. The data set is classed as physicochemical.
Data set [14] has as its system A549. Briefly: Photo-induced drug release in human A549 cells assessed as increase in blue fluorescence at 10 uM incubated for 1 hr prior to PBS washout followed by visible light irradiation and further incubated for 10 mins by fluorescence imaging analysis. The note with it: a549, 1 h, TDE = time-dependent effect. The format is ADME, cell-based. A digest of the protocol:
as §4

The subject of data set [15] is A549. Briefly: Photocytotoxicity in human A549 cells assessed as reduction in cell viability at 10 uM preincubated for 1 hr followed by two-photon NIR light irradiation for 20 mins and measured after 72 hrs by MTT assay. The note with it: time 4400 min, 73.33 h. The data set is classed as functional. A digest of the protocol: as §2
Data set [16] in a line: Drug uptake in human A549 cells at 10 uM incubated for 1 hr by FACS analysis. The format is ADME, cell-based. Particulars: a549, 1 h. The method, boiled down: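 A549 cells (1.5 × 10^5/well) were washed and given 10 µM compound in medium with 1% DMSO for 0, 0.5, 1 or 2 h at 37 °C. They were irradiated in PBS with visible light (400–700 nm, 11 mW) for 10 min, then trypsinized and resuspended in HBSS. Blue coumarin fluorescence was read by flow cytometry on about 10000 cells.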

Data set [17] is described as follows: Drug release in 1: 9 DMSO/PBS at pH 7 at 50 uM under visible light irradiation upto 20 mins by emission spectroscopy. The note with it: buffer, pH 7, 20 min. The format is ADME. The method, boiled down:
as §1

For data set [18], the system named is A549. Briefly: Photocytotoxicity in human A549 cells assessed as reduction in cell viability preincubated for 1 hr followed by visible light irradiation for 30 mins and measured after 72 hrs by MTT assay. The format is functional, cell-based. The note with it: for IC50: A549, light or radiation study. A digest of the protocol:
as §3

Data set [19] can be described thus: Dark toxicity in human MCF7 cells assessed as reduction in cell viability incubated for 72 hrs by MTT assay. The data set is classed as cell-based. The method, boiled down:
as §5

Data set [20] in a line: as §6. The format is cell-based. Particulars: A549 cells. The method, boiled down: as §5

This is an account of results in ChEMBL document CHEMBL5329148, “Visible and NIR light photoactivatable o-hydroxycinnamate system for efficient drug release with fluorescence monitoring” (RSC Med Chem, 2023).

One may read the IC50 as the concentration at which inhibition is half-maximal. By logP is commonly meant the decadic logarithm of the partition coefficient of the neutral form, usually between octanol and water. For the molecule `CCN(CC)c1ccc(/C=C/C(=O)OC[C@H]2O[C@@H](n3ccc(N)nc3=O)C(F)(F)[C@@H]2O)c(O)c1`, the Drug uptake entry in [1] and in [16] was “Active” throughout. For the same molecule, the Drug metabolism entry in data set [2] is reported as “Active”; with A549 [7], “Metabolite_Detected”; in [11], “Active”; in the data set on A549 [14], “Tde”; in [17], “Active”. The results for the IC50 in the data set on A549 [3], in the data set with MCF7 and in the data set on A549 [18] were 12500 nM, 5450 nM and 5050 nM, respectively. Further, the Activity is 47% in the data set with A549 [4]; “Tde” in the data set on A549 [5]; 82.3% in the data set on A549 [6]; 35% in the data set with A549 [8]; 13.9% in the data set with A549 [9]; “Non-Toxic” with A549 [10]. For the same molecule, the values for the Activity result in the data set with A549 [12], in the data set with A549 [15] and in the data set with A549 [18] (time 73.5 hrs) were “Non-Toxic”, 57% and “Dose-Dependent Effect”, respectively. The molecule also displayed a logP in data set [13] of 2.1.
Consider `Nc1ccn([C@@H]2O[C@H](CO)[C@@H](O)C2(F)F)c(=O)n1` [GEMCITABINE], for which the concentration for half-maximal inhibition (IC50) at 72 h in data set [19] stood at 1460 nM; in data set [20], 750 nM. Further, the IC50 in the data set with A549 [3] came to 800 nM; in the data set with MCF7 it was 1360 nM; in the data set on A549 [18], 650 nM.
